Data: ChEMBL document CHEMBL4765319, “Identification of a new series of flavopiridol-like structures as kinase inhibitors with high cytotoxic potency” (Eur J Med Chem, 2020)
Calls of active or inactive are those of the source. No cut-off for these calls is given here.

Assays:
K562 [1] = test: Cell cycle arrest in human K562 cells assessed as accumulation at G0/G1 phase at 50 nM after 24 hrs by propidium iodide staining-based flow cytometric analysis (reference value: 21.4 %); format: functional
SK-OV-3 = test: Antiproliferative activity against human SKOV3 cells assessed as reduction in cell viability incubated for 72 hrs by CellTiter-Blue fluorescence assay; conditions: SK-OV-3, 72 h
K562 [2] = test: Cell cycle arrest in human K562 cells assessed as accumulation at S phase at 50 nM after 24 hrs by propidium iodide staining-based flow cytometric analysis (reference value: […]); format: functional
[3] = biological target: T1, CDK2/Cyclin A2 (Homo sapiens) (UniProt P24941+P20248); test: Inhibition of human CDK2/cyclin A assessed as residual activity at 10 uM in presence of ATP by ADP-glo luminescent assay relative to control; format: protein-complex assay
In short: (§1)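 Human kinases assayed by ADP-Glo luminescence with 10 μM ATP, compound at 10 or 1 μM. Activity is expressed as % of maximal activity relative to a DMSO control, mean n = 2.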

[4] = biological target: T2, Glycogen synthase kinase-3 beta (Homo sapiens, UniProt P49841); test: Inhibition of human GSK3beta assessed as residual activity at 10 uM in presence of ATP by ADP-glo luminescent assay relative to control; in short: as §1
Target sequence in this assay (P49841 whole entry, looked up): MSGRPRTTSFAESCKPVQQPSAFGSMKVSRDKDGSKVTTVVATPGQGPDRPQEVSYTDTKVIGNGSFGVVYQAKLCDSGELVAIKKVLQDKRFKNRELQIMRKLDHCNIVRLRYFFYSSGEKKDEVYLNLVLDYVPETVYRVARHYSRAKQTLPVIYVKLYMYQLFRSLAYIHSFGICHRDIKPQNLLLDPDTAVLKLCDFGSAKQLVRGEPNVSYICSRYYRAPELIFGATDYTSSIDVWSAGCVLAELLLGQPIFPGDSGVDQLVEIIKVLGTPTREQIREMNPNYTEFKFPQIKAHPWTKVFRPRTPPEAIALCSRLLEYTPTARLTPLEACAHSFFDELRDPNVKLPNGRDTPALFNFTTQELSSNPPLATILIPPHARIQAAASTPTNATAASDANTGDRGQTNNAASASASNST

Sus scrofa [5] = organism: Sus scrofa; test: Inhibition of porcine GSK3alpha/beta assessed as residual activity at 10 uM in presence of ATP by ADP-glo luminescent assay relative to control
In short: (§2)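 Porcine brain GSK3α/β, native and affinity-purified. Assayed by ADP-Glo luminescence with 10 μM ATP and 0.010 μg/μl GS-1 peptide substrate. Buffer A: 10 mM MgCl2, 1 mM EGTA, 1 mM DTT, 25 mM Tris-HCl pH 7.5, 50 μg/ml heparin. Compound tested at 10 or 1 μM. Result is % of maximal activity versus DMSO control, mean of n = 2.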

K562 [6] = test: Cell cycle arrest in human K562 cells assessed as increase in accumulation at G2/M phase after 24 hrs by propidium iodide staining-based flow cytometric analysis; format: functional; conditions: dose 25-100 nM
MIA PaCa-2 = test: Antiproliferative activity against human MIA PaCa-2 cells assessed as reduction in cell viability incubated for 72 hrs by CellTiter-Blue fluorescence assay; conditions: MIA PaCa-2, 72 h
[7] = biological target: T2, Glycogen synthase kinase-3 beta; test: Potency index, ratio of flavopiridol IC50 to test compound IC50 for human GSK3beta in presence of ATP by ADP-glo luminescent assay
Target sequence in this assay (P49841 whole entry, looked up): as above

[8] = biological target: T3, CDK9/cyclin T1 (Homo sapiens) (UniProt O60563+P50750); test: Inhibition of human CDK9/cyclin T assessed as residual activity at 10 uM in presence of ATP by ADP-glo luminescent assay relative to control; format: protein-complex assay; in short: as §1
[9] = biological target: T3, CDK9/cyclin T1 (Homo sapiens); test: Inhibition of human CDK9/cyclin T assessed as residual activity at 1 uM in presence of ATP by ADP-glo luminescent assay relative to control; format: protein-complex assay; in short: as §1
[10] = biological target: T2, Glycogen synthase kinase-3 beta; test: Inhibition of human GSK3beta in presence of ATP by ADP-glo luminescent assay
In short: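 Human kinases tested over roughly 0.0003–10 μM by ADP-Glo luminescence with 10 μM ATP, in duplicate. IC50 is taken from dose-response curves.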
Target sequence in this assay (P49841 whole entry): as the sequence (P49841 whole entry, looked up) above

Plasmodium falciparum = test: Inhibition of Plasmodium falciparum GSK3 assessed as residual activity at 1 uM in presence of ATP by ADP-glo luminescent assay relative to control
In short: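 Recombinant P. falciparum GSK3, bacterially expressed, in buffer A (10 mM MgCl2, 1 mM EGTA, 1 mM DTT, 25 mM Tris-HCl pH 7.5, 50 μg/ml heparin). Substrate 0.010 μg/μl GS-1 peptide, 10 μM ATP, ADP-Glo luminescence. Compound at 10 or 1 μM; % residual activity vs DMSO control, mean n = 2.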

K562 [11] = test: Cell cycle arrest in human K562 cells assessed as accumulation at G0/G1 phase at 25 nM after 24 hrs by propidium iodide staining-based flow cytometric analysis (reference value: 21.4 %); format: functional
[12] = biological target: T2, Glycogen synthase kinase-3 beta; test: ATP competitive inhibition of human GSK3beta at 500 nM in presence of ATP by ADP-glo luminescent assay
In short: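 HsGSK3β activity by ADP-Glo luminescence with 500 nM inhibitor, or without it, across ATP 3.125 to 100 μM. Residual activity is given as % of a DMSO control, mean (n = 3) ± SD.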
Target sequence in this assay (P49841 whole entry, looked up): as above

Sus scrofa [13] = organism: Sus scrofa; test: Inhibition of porcine GSK3alpha/beta assessed as residual activity at 1 uM in presence of ATP by ADP-glo luminescent assay relative to control; in short: as §2
K562 [14] = test: Cell cycle arrest in human K562 cells assessed as accumulation at G0/G1 phase at 100 nM after 24 hrs by propidium iodide staining-based flow cytometric analysis (reference value: 21.4 %); format: functional
K562 [15] = test: Cell cycle arrest in human K562 cells assessed as accumulation at G2/M phase at 50 nM after 24 hrs by propidium iodide staining-based flow cytometric analysis (reference value: 12.9 %); format: functional
NCI-N87 = test: Antiproliferative activity against human NCI-N87 cells assessed as reduction in cell viability incubated for 72 hrs by CellTiter-Blue fluorescence assay; conditions: NCI-N87, 72 h
Leishmania major = test: Inhibition of Leishmania major CK1 assessed as residual activity at 1 uM in presence of ATP by ADP-glo luminescent assay relative to control
[16] = biological target: T1, CDK2/Cyclin A2 (Homo sapiens); test: Inhibition of human CDK2/cyclin A assessed as residual activity at 1 uM in presence of ATP by ADP-glo luminescent assay relative to control; format: protein-complex assay; in short: as §1
[17] = biological target: T2, Glycogen synthase kinase-3 beta; test: Inhibition of human GSK3beta assessed as residual activity at 1 uM in presence of ATP by ADP-glo luminescent assay relative to control; in short: as §1
Target sequence in this assay (P49841 whole entry, looked up): as above

K562 [18] = test: Cell cycle arrest in human K562 cells assessed as accumulation at S phase at 100 nM after 24 hrs by propidium iodide staining-based flow cytometric analysis (reference value: […]); format: functional
HCT-116 [19] = test: Antiproliferative activity against human HCT-116 cells assessed as reduction in cell viability incubated for 72 hrs by CellTiter-Blue fluorescence assay; conditions: HCT-116, 72 h
HCT-116 [20] = test: Cell cycle arrest in human HCT-116 cells assessed as accumulation at G2/M phase at 200 nM after 24 hrs by propidium iodide staining-based flow cytometric analysis (reference value: 31.5 %); format: functional
[21] = biological target: T4, Cyclin-dependent kinase 5/CDK5 activator 1 (Homo sapiens) (UniProt Q00535+Q15078); test: Inhibition of human CDK5/p25 assessed as residual activity at 1 uM in presence of ATP by ADP-glo luminescent assay relative to control; format: protein-complex assay; in short: as §1
HCT-116 [22] = test: Cell cycle arrest in human HCT-116 cells assessed as increase in accumulation at G2/M phase after 24 hrs by propidium iodide staining-based flow cytometric analysis; format: functional; conditions: dose 100-500 nM
[23] = biological target: T4, Cyclin-dependent kinase 5/CDK5 activator 1 (Homo sapiens); test: Inhibition of human CDK5/p25 assessed as residual activity at 10 uM in presence of ATP by ADP-glo luminescent assay relative to control; format: protein-complex assay; in short: as §1

T4 sequence (Q00535 whole entry): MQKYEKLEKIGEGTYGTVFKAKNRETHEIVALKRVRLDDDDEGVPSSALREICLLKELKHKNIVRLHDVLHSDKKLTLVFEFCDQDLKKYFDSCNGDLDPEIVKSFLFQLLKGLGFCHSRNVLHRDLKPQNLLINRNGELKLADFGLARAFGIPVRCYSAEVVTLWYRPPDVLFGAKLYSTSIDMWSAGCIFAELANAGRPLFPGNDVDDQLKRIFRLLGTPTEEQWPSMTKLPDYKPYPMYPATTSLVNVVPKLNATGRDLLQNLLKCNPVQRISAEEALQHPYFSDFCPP
T4 sequence (Q15078 99-307 partner limits assumed): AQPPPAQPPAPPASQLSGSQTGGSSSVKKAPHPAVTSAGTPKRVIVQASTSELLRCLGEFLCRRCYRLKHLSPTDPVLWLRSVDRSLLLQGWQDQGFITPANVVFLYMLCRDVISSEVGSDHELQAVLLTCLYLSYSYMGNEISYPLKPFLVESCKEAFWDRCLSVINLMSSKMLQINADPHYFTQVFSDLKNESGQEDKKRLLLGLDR

IC50 (SK-OV-3): 0.094 µM
Activity [3]: 30%
Activity [4]: 2%
Activity (Sus scrofa [5]): 10%
IC50 (MIA PaCa-2): 0.0529 µM
Ratio IC50 [7]: 20
Activity [8]: -2%
Activity [9]: 1%
IC50 [10]: 0.059 µM
Activity (Plasmodium falciparum): 80%
inhibition [12]: Active
Activity (Sus scrofa [13]): 31%
Activity (Leishmania major): 62%
Activity [16]: 87%
Activity [17]: 12%
IC50 (HCT-116 [19]): 0.081 µM
Activity [21]: 68%
Activity [23]: 24%
SMILES: CN1CC=C(c2c(O)cc(O)c3c(=O)cc(-c4ccc(Sc5nc6ccccc6n5C)cc4Cl)oc23)CC1
Activity (K562 [1]): 27.8%
Activity (K562 [2]): 49.4%
Activity (K562 [6]): Dose-dependent effect
Activity (K562 [11]): 20.7%
Activity (K562 [14]): 50.3%
Activity (K562 [15]): 22.7%
IC50 (NCI-N87): 0.049 µM
Activity (K562 [18]): 21%
Activity (HCT-116 [20]): 30.9%
Activity (HCT-116 [22]): Dose-dependent effect
